Assay results published in PubChem BioAssay.
Active and inactive are the calls of the source.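 Rule for the calls, unless noted: active = viability loss from added drug above about 55%, and viability with drug at most 40%, in both replicates (limit read from the data, passing the limit was not always enough); inconclusive = both conditions met in only one replicate; inactive = neither replicate meets both conditions.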

Experiments:
[1] = Her2 expression decrease, cell viability multiplex – SKBR3 breast tumor cells, AlphaScreen, ATP viability, primary screen (AID 461;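 active = Her2 level under about 52% in both replicate screens, with viability over 70% of control, limit read from the data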;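 for Her2 level: lower value means less Her2 protein in the cells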;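 for viability: percent of carrier control wells set as 100% viability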); conditions: SKBR3 Her2 protein level, 18-24 h, measured here: SKBR3 viability, ATP luminescence, at 10 µM
[2] = biological target: Receptor tyrosine-protein kinase erbB-2 (Homo sapiens) (UniProt P04626); test: as above; conditions: 18-24 h, at 10 µM, stronger effect = lower value
[3] = reduced viability of SK-BR-3 breast cancer cells – cell-based, 24 h, human, pilot screen (AID 572;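 active = viability at or below 10% of carrier control in both of two separate runs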;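 note: compound exposure lasted between 18 and 24 h rather than exactly 24 h; 100% = carrier-treated control wells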); conditions: SK-BR-3 viability, CellTiter-Glo luminescence, at 10 µM, stronger effect = lower value
[4] = HUVEC growth inhibition – cell-based, human, primary screen (AID 575;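 active = viability at or below 30% in both replicate assays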;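 note: 100% = median of untreated cell wells with 0.1% DMSO on each plate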); conditions: HUVEC proliferation, CellTiter-Glo luminescence, 72 h; at 10 µM; stronger effect = lower value
Outline: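 System – primary HUVEC, no more than 12 passages · Medium – Low-serum (2% FBS) EBM, supplemented · Times – 72 h exposure, 37 °C, 5% CO2, 30 min RT equilibration · Measured by – luminescent ATP assay · Read-out – % viability relative to median vehicle-well signal on each plate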

[5] = H69AR cell proliferation blockers – human, duplicate replicates, primary screen (AID 580;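 active = viability at or under a set limit in both replicates, limit being median viability minus 3 SD, cut at about 48% in these data, passing the limit was not always enough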;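 note: 100% = mean luminescence of untreated wells and 0% = no signal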); conditions: H69AR lung tumor cells viability, ATP luminescence, 72 h; at 10 µM; stronger effect = lower value
[6] = MRP1 drug-resistance reversers in H69AR cells – cell-based, doxorubicin co-treatment, pilot screen (AID 601); conditions: CellTiter-Glo, 72 h, at 10 µM; for differential viability (reversal): stronger effect = higher value
[7] = yeast transport mutant growth inhibition pilot in 384-well plates, post-Golgi transport modulator project (AID 636; in the data active = inhibition above about 31%); conditions: absorbance 615 nm, about 18 h, stronger effect = higher value
[8] = growth suppression of yeast trafficking mutant, preliminary HTS, modulators of trafficking downstream of Golgi apparatus project, 1536-format plate, OD 615 nm (AID 637; in the data active = inhibition above about 30%); conditions: yeast transport mutant growth, absorbance 615 nm, 18 h; stronger effect = higher value
[9] = H69AR cells + 2 uM doxorubicin, measured here: viability with 2 uM doxorubicin, stronger effect = lower value
[10] = H69AR cells, compound alone cytotoxicity

Chain of Receptor tyrosine-protein kinase erbB-2 (Homo sapiens) (P04626 whole entry, looked up): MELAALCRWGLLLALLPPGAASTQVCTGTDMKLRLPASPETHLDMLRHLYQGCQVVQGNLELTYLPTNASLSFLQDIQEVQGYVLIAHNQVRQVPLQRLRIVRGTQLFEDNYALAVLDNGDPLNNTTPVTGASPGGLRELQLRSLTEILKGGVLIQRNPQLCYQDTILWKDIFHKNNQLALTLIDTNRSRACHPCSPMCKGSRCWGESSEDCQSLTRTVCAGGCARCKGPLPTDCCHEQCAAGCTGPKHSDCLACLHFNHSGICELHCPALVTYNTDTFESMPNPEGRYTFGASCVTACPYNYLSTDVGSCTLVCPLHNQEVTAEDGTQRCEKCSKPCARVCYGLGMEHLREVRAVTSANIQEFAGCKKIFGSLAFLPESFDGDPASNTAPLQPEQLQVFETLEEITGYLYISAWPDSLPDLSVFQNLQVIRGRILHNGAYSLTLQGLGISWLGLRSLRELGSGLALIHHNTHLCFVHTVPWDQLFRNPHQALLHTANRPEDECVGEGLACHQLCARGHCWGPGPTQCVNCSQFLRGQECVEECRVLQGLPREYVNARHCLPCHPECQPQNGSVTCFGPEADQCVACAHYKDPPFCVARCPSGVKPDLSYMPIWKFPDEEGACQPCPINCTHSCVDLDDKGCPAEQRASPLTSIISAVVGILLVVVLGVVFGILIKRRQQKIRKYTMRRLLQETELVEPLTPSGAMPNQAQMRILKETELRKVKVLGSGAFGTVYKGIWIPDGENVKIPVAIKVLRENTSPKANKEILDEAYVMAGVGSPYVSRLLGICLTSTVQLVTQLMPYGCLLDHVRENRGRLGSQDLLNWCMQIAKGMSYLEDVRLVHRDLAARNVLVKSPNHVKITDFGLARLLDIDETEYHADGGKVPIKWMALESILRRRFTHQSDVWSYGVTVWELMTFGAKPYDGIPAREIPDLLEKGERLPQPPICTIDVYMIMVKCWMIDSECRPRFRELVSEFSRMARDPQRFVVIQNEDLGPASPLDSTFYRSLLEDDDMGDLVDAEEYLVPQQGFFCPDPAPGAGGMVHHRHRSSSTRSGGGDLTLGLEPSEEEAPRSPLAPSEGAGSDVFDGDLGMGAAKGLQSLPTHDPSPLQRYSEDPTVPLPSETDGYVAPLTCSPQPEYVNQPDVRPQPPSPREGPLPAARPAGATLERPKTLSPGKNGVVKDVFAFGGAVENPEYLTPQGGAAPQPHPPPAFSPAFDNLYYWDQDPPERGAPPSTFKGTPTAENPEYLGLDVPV

Row | Structure (SMILES) | viability [1] | Her2 level [2] | viability [3] | viability [4] | viability [5] | differential viability (reversal) ([6]; H69AR cells + 2 uM doxorubicin) | viability [6, 9] | viability [6, 10] | inhibition [7] | inhibition [8]
1 | COc1ccc(N(CC(=O)NC2CCCC2)C(=O)Cn2nnc(-c3ccc(C)cc3)n2)cc1 | 79% | 99.5% (inactive) | 79% (inactive) | 95.5% (inactive) | 89.1% (inactive) | -4.01% (inactive) | 93.1% | 89.1% | 2.76% (inactive) | -7.58% (inactive)
2 | COC(=O)c1cc2ccsc2n1CC(=O)Nc1cc(C)cc(C)c1 | 96.5% | 124% (inactive) | 96.5% (inactive) | 64% (inactive) | 84.8% (inactive) | -0.08% (inactive) | 84.8% | 84.8% | 1.92% (inactive) | 14.3% (inactive)
3 | COCCOC(=O)c1c(C)nc(SCC(=O)Nc2ccc(OC)cc2)c(C#N)c1-c1ccco1 | 108% | 87.5% (inactive) | 108% (inactive) | 73.9% (inactive) | 91% (inactive) | 14.7% (inactive) | 76.3% | 91% | -2.63% (inactive) | -5.97% (inactive)
4 | CC(C)CNS(=O)(=O)c1ccc(CCC(=O)N2CCOCC2)cc1 | 87.5% | 94% (inactive) | 87.5% (inactive) | 95% (inactive) | 91.3% (inactive) | -3.29% (inactive) | 94.6% | 91.3% | -4.73% (inactive) | -4.59% (inactive)
5 | CCOc1ccc(NC(=O)CSc2nnc(Cc3cccn3C)n2-c2ccc(OC)cc2)cc1 | 82% | 81% (inactive) | 82% (inactive) | 79.5% (inactive) | 90.6% (inactive) | -5.27% (inactive) | 95.9% | 90.6% | -1.49% (inactive) | -8.03% (inactive)
6 | CC1CCN(S(=O)(=O)c2cn(CC(=O)N3CCN(C)CC3)c(=O)c3ccccc23)CC1 | 122% | 97% (inactive) | 122% (inactive) | 104% (inactive) | 97.4% (inactive) | 0.39% (inactive) | 97% | 97.4% | -1.69% (inactive) | -7.46% (inactive)
7 | COc1ccc(-c2noc(CCCC(=O)O)n2)cc1 | 130% | 91.5% (inactive) | 130% (inactive) | 97.1% (inactive) | 95% (inactive) | 5.04% (inactive) | 89.9% | 95% | -6.4% (inactive) | 5.08% (inactive)
8 | CCCNC(=O)NC(C(=O)OC)C12CC3CC(CC(C3)C1)C2 (stereo not given) | 101% | 76.5% (inactive) | 101% (inactive) | 80.4% (inactive) | 102% (inactive) | 10.1% (inactive) | 91.6% | 102% | -5% (inactive) | -1.5% (inactive)
9 | O=C(CSc1ncc(-c2ccc(F)cc2)[nH]1)N1CCCCC1 | 91% | 124% (inactive) | 91% (inactive) | 92.6% (inactive) | 91.3% (inactive) | 2.38% (inactive) | 89% | 91.3% | -2.95% (inactive) | 0% (inactive)
10 | COc1ccc(-c2c(C(F)(F)F)oc3c(CN4CCN(C)CC4)c(O)ccc3c2=O)cc1 | 84.5% | 108% (inactive) | 84.5% (inactive) | 87.9% (inactive) | 102% (inactive) | -1.1% (inactive) | 103% | 102% | -2.67% (inactive) | -6.03% (inactive)
11 | Cc1cccc(C2CC(c3ccc(Br)cc3)Nc3nc(N)nn32)c1 (stereo not given) | 92.5% | 94% (inactive) | 92.5% (inactive) | 72.6% (inactive) | 87.6% (inactive) | -14.7% (inactive) | 102% | 87.6% | -4.4% (inactive) | 2.33% (inactive)
12 | CC1(C)Cc2cccc(OCC(=O)O)c2O1 | 107% | 90% (inactive) | 107% (inactive) | 94.5% (inactive) | 95.4% (inactive) | 7.61% (inactive) | 87.8% | 95.4% | -4.53% (inactive) | -3.97% (inactive)
13 | COc1ccccc1OCC(=O)Nc1cccc(-c2nc3ccccc3o2)c1 | 104% | 78.5% (inactive) | 104% (inactive) | 52.8% (inactive) | 65.1% (inactive) | -14.2% (inactive) | 79.3% | 65.1% | -0.13% (inactive) | 23% (inactive)
14 | CC(=Nc1ccc(C)c(C)c1)C1=C(O)CCC1=O | 102% | 88.5% (inactive) | 102% (inactive) | 95.1% (inactive) | 94.7% (inactive) | 12% (inactive) | 82.8% | 94.7% | -3.73% (inactive) | -2.46% (inactive)
15 | CSc1nc(NC(C)(C)C)nc(Oc2ccc(=O)[nH]n2)n1 | 101% | 93.5% (inactive) | 101% (inactive) | 107% (inactive) | 92.1% (inactive) | 0.405% (inactive) | 91.7% | 92.1% | -3.82% (inactive) | 2.46% (inactive)
16 | CS(=O)(=O)c1ccc2nc(NC(=O)C3C4C=CC(C4)C3C(=O)O)sc2c1 (stereo not given) | 96% | 154% (inactive) | 96% (inactive) | 101% (inactive) | 104% (inactive) | 13.3% (inactive) | 90.3% | 104% | -2.5% (inactive) | -12.8% (inactive)
17 | CCn1c(SCC(=O)N2CCCc3ccccc32)nnc1-c1cccs1 | 85.5% | 72.5% (inactive) | 85.5% (inactive) | 83.3% (inactive) | 87.5% (inactive) | 5.33% (inactive) | 82.2% | 87.5% | -5.87% (inactive) | 0.16% (inactive)
18 | Cc1cccc(C(OC(=O)c2ccco2)C(=O)NCc2ccccc2)n1 (stereo not given) | 102% | 90% (inactive) | 102% (inactive) | 86.6% (inactive) | 96.1% (inactive) | 7.79% (inactive) | 88.3% | 96.1% | -2.03% (inactive) | -1.64% (inactive)
19 | CC(=O)c1ccc(OC(=O)c2cccs2)cc1 | 86% | 94.5% (inactive) | 86% (inactive) | 94.1% (inactive) | 105% (inactive) | -5.42% (inactive) | 110% | 105% | -3.11% (inactive) | 3.61% (inactive)
20 | Cc1cccc(-c2cc3nc4c(c(N5CCC6(CC5)OCCO6)n3n2)CCCC4)c1 | 80.5% | 100% (inactive) | 80.5% (inactive) | 77.8% (inactive) | 83.9% (inactive) | -9.12% (inactive) | 93% | 83.9% | -2.13% (inactive) | 9.37% (inactive)
21 | CC(=O)Nc1ccc(S(=O)(=O)NCC(C)NS(=O)(=O)c2ccc(NC(C)=O)cc2)cc1 (stereo not given) | 106% | 114% (inactive) | 106% (inactive) | 94.5% (inactive) | 98.6% (inactive) | 3.06% (inactive) | 95.5% | 98.6% | 0.13% (inactive) | -1.27% (inactive)
22 | O=C(CSc1nnc(Cc2cccs2)n1Cc1ccco1)Nc1cccc(Cl)c1 | 82.5% | 64% (inactive) | 82.5% (inactive) | 73.4% (inactive) | 87% (inactive) | -8.62% (inactive) | 95.6% | 87% | -3.38% (inactive) | -7.5% (inactive)
23 | CCCS(=O)(=O)Nc1c(C(=O)O)[nH]c2ccccc12 | 94.5% | 93% (inactive) | 94.5% (inactive) | 83.9% (inactive) | 94.5% (inactive) | -11.1% (inactive) | 106% | 94.5% | -5.13% (inactive) | -12.8% (inactive)
24 | CCOc1ccc(C(=O)CN2CCN(S(=O)(=O)c3ccc(OC)cc3)CC2)cc1 | 99.5% | 88% (inactive) | 99.5% (inactive) | 91.2% (inactive) | 86.7% (inactive) | -8.05% (inactive) | 94.7% | 86.7% | -3.68% (inactive) | -8.33% (inactive)
25 | CCCN(Cc1cc2cc(C)ccc2[nH]c1=O)C(=O)c1cccc(OC)c1 | 114% | 91% (inactive) | 114% (inactive) | 70.6% (inactive) | 81.2% (inactive) | -0.89% (inactive) | 82.1% | 81.2% | -7.07% (inactive) | -0.65% (inactive)
26 | CC1(C)CNC(=O)c2sc(N3CCOCC3)nc2C1 | 114% | 87% (inactive) | 114% (inactive) | 67.9% (inactive) | 77.3% (inactive) | -4.71% (inactive) | 82% | 77.3% | -3.82% (inactive) | 1.27% (inactive)
27 | O=C(CCC(=O)N1CCc2ccccc2C1)N1CCN(S(=O)(=O)c2ccccc2)CC1 | 82% | 116% (inactive) | 82% (inactive) | 84.4% (inactive) | 90.6% (inactive) | -0.59% (inactive) | 91.2% | 90.6% | 4.81% (inactive) | 12.9% (inactive)
28 | COc1ccc(-n2c(COc3cccc(C)c3)nnc2SCC(=O)NCc2ccco2)cc1 | 126% | 91% (inactive) | 126% (inactive) | 84.4% (inactive) | 85.4% (inactive) | -10.3% (inactive) | 95.7% | 85.4% | -2.84% (inactive) | -1.43% (inactive)
